# Assay outcomes from PubChem.
# FLuc act counter – affects firefly luciferase, flagging false hits in luciferase stimulation screens; activation factor at 10 µM; 200,000 tested, under 10 active; ATPlite luciferase biochemical, luminescence, 10 min; 0 = ATP-free wells, 1 = DMSO control;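 active = luciferase activation factor, scaled between plate controls, of at least 2 with compound at 10 µM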
# Target sequence (P08659 whole entry, looked up): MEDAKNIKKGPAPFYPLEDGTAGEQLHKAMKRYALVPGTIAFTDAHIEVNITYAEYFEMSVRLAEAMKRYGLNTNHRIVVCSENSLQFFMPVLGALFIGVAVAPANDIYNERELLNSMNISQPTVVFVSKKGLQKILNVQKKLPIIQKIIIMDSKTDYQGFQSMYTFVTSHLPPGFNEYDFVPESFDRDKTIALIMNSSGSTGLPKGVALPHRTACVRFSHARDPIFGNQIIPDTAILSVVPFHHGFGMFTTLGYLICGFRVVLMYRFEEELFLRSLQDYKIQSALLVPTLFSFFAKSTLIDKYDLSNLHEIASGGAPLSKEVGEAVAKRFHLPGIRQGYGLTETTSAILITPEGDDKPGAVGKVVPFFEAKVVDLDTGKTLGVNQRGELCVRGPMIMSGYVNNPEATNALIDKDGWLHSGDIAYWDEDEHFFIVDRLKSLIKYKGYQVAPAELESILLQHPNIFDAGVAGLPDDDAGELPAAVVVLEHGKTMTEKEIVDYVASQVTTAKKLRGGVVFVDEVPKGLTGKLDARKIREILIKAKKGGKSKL
#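 System: cell-free luciferase reagent; medium: PBS as buffer for the ATP substrate; doses: test compounds dosed from 2 mM stocks in 100% DMSO; incubation: 10 min, room temperature; measured by: luminescence from luciferase reaction; read-out: luciferase activation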
# APP 5'UTR act – activates APP 5'UTR luciferase reporter | hit rate 1% among 190,000 | SH-SY5Y APP 5'UTR luciferase reporter, luminescence; zero percent = DMSO vehicle wells | activation, % at 2 µM;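 active = activation above a set limit, based on mean plus 3 SD of controls, cut at about 140% in these data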
# sdo1 growth – sdo1-depleted yeast growth rescue | S. cerevisiae sdo1-depleted JHY4D growth rescue, OD600 30 h; hits give high values; pdr5 snq2 efflux-pump mutant strain | z-score at 10 µM | hit rate 0.21% among 140,000;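 active = z-score above 3 at both the 24 hr and the 30 hr optical density reads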
# NF-kB expr up – NF-kB expression increase, human neuronal cells. NF-kB reporter expression; hits give high values. hit rate 1.6% among 190,000. fold change at 12.5 µM. AID 1239; in the data active = fold change above about 3.3
# STAT1 activator – increases IFN-gamma driven STAT1 reporter signal. activation (% of control), % at 5.5 µM. NIH 3T3 STAT1-luciferase reporter, luminescence; 100% = IFN-gamma alone, no compound. hit rate 2.6% among 200,000;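 active = activation above the screen-wide mean activation plus 3 SD, cut at about 130% in these data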
# FLuc inhib CS – Photinus pyralis luciferase inhibition counter-screen | P08659 | ATPLite firefly luciferase biochemical luminescence, 10 min | inhibition, % at 10 µM | hit rate 1.5% among 200,000 | AID 1006;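 active = inhibition above about 50% when tested at 10 µM, limit read from the data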
# sdo1 rescue conf – SDO1-depleted yeast growth rescue confirmation. OD recovery (test concentration not listed). S. cerevisiae JHY4D (SDO1-depleted) growth rescue, OD600, 30 h; hits give high values; efflux-deficient strain, SNQ2 and PDR5 mutated. shares compounds with sdo1 growth. hit rate 44% among 440;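 active = yeast growth recovered at 30 hours, either rising with dose fitted slope above 0.001 or with average optical density gain above 0.07, some results past the limit were not filed as active; inactive = growth falling with dose or no effect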
# Hits are given with their value; i = inactive; nt = no result given. Most compounds without a hit are left out; they make up all but 4.3% or so of the library.
SMILES,FLuc act counter,APP 5'UTR act,sdo1 growth,NF-kB expr up,STAT1 activator,FLuc inhib CS,sdo1 rescue conf
NNC(=O)c1ccc2ccccc2n1,i,i,nt,i,i,i,nt
CC(C)CC(NC(=O)CNC(=O)C1O[C@@H]2OC(C)(C)O[C@@H]2[C@H]2OC(C)(C)O[C@@H]12)C(=O)O (some centres not stated),i,i,nt,i,i,i,nt
O=C1OC(c2cccc([N+](=O)[O-])c2)C2(CCCC2)C(=O)C12CCCCC2 (configuration not stated),i,i,i,i,i,i,nt
Cc1cc2cc3c(cc2nc1SCC(=O)OC(C)C)OCCO3,i,i,3.1,i,i,i,i
Cc1nn(CC(O)CN2c3ccccc3Sc3ccccc32)c(C)c1Br (configuration not stated),i,i,4.5,i,i,i,i
C/C(=N/NC(=O)CNC(=O)c1cccc(F)c1)c1ccc2c(c1)CCCC2,i,i,nt,i,i,i,nt
COc1ccc(CNC(=O)c2cc(-c3ccc(OC)c(OC)c3)on2)cc1,i,i,8.7,i,i,i,i
CCN(CC)CCCNC(=O)c1sc2nc(-c3ccc(F)cc3)cn2c1C,i,i,3.6,i,i,i,0.083
c1cc2c3c(cccc3c1)C(N1CCCCCC1)=N2,i,i,i,i,i,i,nt
COC(=O)C1CCN(C(=O)CCCOc2ccccc2)CC1,i,146,i,i,132,i,i
CCOc1ccc(N(CC(=O)NCc2ccccc2)S(C)(=O)=O)cc1,i,i,5.5,i,i,i,0.086
O=C(Nc1ccccc1)c1ccc(NCC2CCCO2)c([N+](=O)[O-])c1 (configuration not stated),i,i,11,i,i,i,0.086
CCc1ccc(NC(=O)c2ccccc2NC(=O)C2CCCO2)cc1 (configuration not stated),i,i,i,i,i,i,nt
CCOc1ccc(NC(=O)CN(C)Cc2cc(=O)n3c(-c4ccccc4)csc3n2)cc1OCC,i,i,nt,i,i,i,nt
O=[N+]([O-])c1ccc(Sc2cccc3cccnc23)cc1,i,i,i,i,i,i,nt
O=C(N1CCN(c2ccccc2)CC1)C(F)(F)C(F)(F)F,i,i,3.4,i,i,i,i
COc1ccccc1NC(=O)COC(=O)c1ccccc1OCC(=O)Nc1ccc(SC(F)F)cc1,i,i,i,i,i,i,0.073
CC(=O)N1CCC(=NNc2ccc(S(=O)(=O)N3CCOCC3)cc2[N+](=O)[O-])CC1,i,i,12,i,i,i,i
O=C(Nc1nnc(C2CC2)s1)c1cc2c(s1)CCCCCC2,i,i,i,i,i,i,nt
CC(C)(C)c1ccc(S(=O)(=O)N2CCSC2)cc1,i,i,i,i,i,i,nt
CN(C)S(=O)(=O)c1ccc(Cl)c(-c2nnc3n2CCCCC3)c1,i,i,nt,i,i,i,nt
CCN1CCCC1CNC(=O)CCNC(=O)c1cc(OC)c(OC)c(OC)c1 (configuration not stated),i,i,3.3,i,i,i,0.083
CC(C)(C)c1cc(C(=O)N/N=C/c2ccco2)n[nH]1,i,i,9.9,i,i,i,0.071
COCCn1c(N)c(N(Cc2ccccc2)C(=O)c2cc3ccccc3o2)c(=O)[nH]c1=O,i,i,nt,i,i,i,nt
Cc1ccccc1N1CCN(C(=O)CN2C(=O)c3ccccc3C2=O)CC1,i,i,7.4,i,i,i,0.075
SMILES,FLuc act counter,APP 5'UTR act,sdo1 growth,NF-kB expr up,STAT1 activator,FLuc inhib CS,sdo1 rescue conf
CCCCC(O)(CCCC)C(=O)NN(C(=O)OC)c1ccccc1,i,i,i,i,i,i,nt
CCOc1ccc(OCc2cccc(C(=O)N3CCCC3)c2)cc1,i,i,i,i,i,i,nt
CCC(=O)Nc1cccc(NC(=S)NC(=O)c2cccc(C)c2)c1,i,i,i,i,i,i,nt
COc1ccccc1C1CC(=O)Nc2cc3c(cc21)OCCO3 (configuration not stated),i,i,i,i,i,i,nt
COc1ccc(C)cc1NC(=O)C(=O)NCc1ccncc1,i,i,i,i,i,i,nt
C=CCn1c(COc2ccc(CC)cc2)nnc1SC/C(O)=C(\C#N)c1nc2ccccc2[nH]1,i,i,i,i,i,i,nt
CCCN(CCC)S(=O)(=O)c1ccc(Cl)c(OC)c1,i,i,nt,i,i,i,nt
COC(=O)c1ccc(-c2nn(C)c(=O)c3ccccc23)cc1,i,i,8.5,i,i,i,0.076
CCCC(=O)Nc1sc(Cc2ccccc2)c(C)c1C(N)=O,i,i,nt,i,i,i,nt
CCn1cc(Cl)c(C(=O)Nc2ccc(OC)c(OC)c2)n1,i,i,nt,i,i,i,nt
COc1ccccc1NC(=O)c1sc2nc(Cc3ccccc3)cc(C(F)(F)F)c2c1N,i,i,i,i,i,i,nt
Cc1ccc(-c2noc(CCC(=O)NCCN3CCOCC3)n2)cc1,i,i,i,i,i,i,0.074
Cc1ccc(C)c(N2CCN(C(=O)CN3C(=O)c4ccccc4C3=O)CC2)c1,i,i,i,i,i,i,nt
O=S(=O)(c1ccc(Cl)c(NC(=S)Nc2cccc(O)c2)c1)N1CCOCC1,i,i,15,i,i,i,i
COc1ccc(NC(=O)c2cc(-c3ccc(OC)c(OC)c3)on2)cc1OC,i,i,i,i,i,i,i
CCC(C)n1c(OC)nc2c1c(=O)n(C)c(=O)n2C (configuration not stated),i,i,nt,i,i,i,nt
CCCc1nnc(SCC(=O)N2CCCC2)n1CC1CCCO1 (configuration not stated),i,i,3.2,i,i,i,i
CN=CC1=C(O)C(C(=O)OC)C(C)(C)CC1=O (configuration not stated),i,i,nt,i,i,i,nt
CC(C)(C)Cc1nc(-c2ccccn2)no1,i,i,i,i,i,i,nt
CC(C)NC(=O)COC(=O)c1cc(F)c(F)cc1Cl,i,i,5.6,i,i,i,0.085
Cc1nn(-c2ccccc2)c(C)c1C(=O)OCC(=O)N1c2ccccc2NC(=O)C1(C)C,i,i,14,i,i,i,i
CCOCCCNC(=O)C(c1ccc(C)cc1)N(Cc1cccs1)C(=O)c1ccccc1O (configuration not stated),i,i,nt,i,i,i,nt
